We go through 4 compounds from publication PMC10731006 (Heliyon, 2023).

A short description of series [1]: DPPH radical scavenging assay. A general note: Loss of DPPH colour is used to gauge radical scavenging.
Series [2] in a line: ABTS radical scavenging assay.
Series [3] has as its system Staphylococcus aureus (ATCC 10145). As to the kind of experiment: Micro-broth dilution assay. Format: cell-based. Particulars: ATCC10145, read-out: MIC SA. (In general: Dilution methods test growth across graded concentrations, often in twofold steps.)
Series [4] concerns human dermal fibroblast (HDF, human dermal cell line). As to the kind of experiment: MTT cytotoxicity assay, normal cells. Format: cell-based. Particulars: Homo sapiens, Fibroblast, 96 h, read-out: IC50 HDF. The essentials:
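Human dermal fibroblasts were maintained in DMEM with 10% FCS, 2 mM L-glutamine and 1% penicillin-streptomycin (37 °C, 5% CO2). They were seeded at 1 × 10^4 cells/ml, allowed to adhere overnight, then treated 96 h with serially diluted test compound (six final levels, 1–600) beside DMSO-matched vehicle and cisplatin controls. Then MTT 5 mg/ml was added for 4 h, formazan taken up in DMSO, and absorbance read at 540 nm, in triplicate. IC50 was fitted.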
(In general: Formazan colour is commonly taken as a measure of viable cells.)

For series [5], the system named is B. subtilis (ATCC 6633). Kind of series: Agar diffusion test, B. subtilis. The conditions noted are these: Bacillus subtilis, ATCC6633, read-out: Zone of inhibition BS. Format: cell-based.
For series [6], the system named is non-small cell lung cancer (A549) cells. As to the kind of experiment: MTT cytotoxicity assay, A549. Particulars: for IC50: Homo sapiens, A549, 96 h, read-out: IC50 A549; for SI A549 (selectivity index): IC50 in HDF / IC50 in A549, 96 h. In kind it is cell-based, human. Summed up:
(§1)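 Cells were grown in RPMI 1640 with 10% FCS, 2 mM L-glutamine and 1% penicillin-streptomycin at 37 °C under 5% CO2. They were seeded at 1 × 10^4 cells/ml, left overnight to adhere, and exposed 96 h to test compound diluted in medium (six final levels, 1–600), with DMSO-matched and cisplatin controls. MTT at 5 mg/ml was added for 4 h, formazan dissolved in DMSO, and A540 read, in triplicate. IC50 was fitted from the data. SI = IC50 in HDF / IC50 in this line.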

Series [7] has as its system B. subtilis (ATCC 6633). Kind of series: Micro-broth dilution assay. Particulars: Bacillus subtilis, ATCC6633, read-out: MIC BS. In kind it is cell-based.
Series [8] relates to Bacillus cereus (ATCC 11778). As to the kind of experiment: Agar diffusion test, B. cereus. In kind it is cell-based. The conditions noted are these: ATCC11778, read-out: Zone of inhibition BC.
Series [9] concerns breast cancer (MCF7) cells. As to the kind of experiment: MTT cytotoxicity assay, MCF7. Format: cell-based, human. Particulars: for IC50: Homo sapiens, MCF7, 96 h, read-out: IC50 MCF-7; for SI MCF-7 (selectivity index): IC50 in HDF / IC50 in MCF-7, 96 h. The essentials:
as §1

Series [10] has as its system Pseudomonas aeruginosa (ATCC 13048). Kind of series: Micro-broth dilution assay. Particulars: ATCC13048, read-out: MIC PA. In kind it is cell-based.
Series [11] relates to glioblastoma (U-87 MG) cells. Kind of series: MTT cytotoxicity assay, U-87 MG. Format: cell-based, human. Particulars: for IC50: Homo sapiens, U-87 MG, 96 h, read-out: IC50 U87; for SI U87 (selectivity index): IC50 in HDF / IC50 in U87, 96 h. The essentials:
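U-87 MG cells were cultured in DMEM with 10% FCS, 2 mM L-glutamine and 1% penicillin-streptomycin at 37 °C, 5% CO2. Seeding was 1 × 10^4 cells/ml; after overnight adherence, test compound diluted in medium (six final levels, 1–600) was applied for 96 h alongside DMSO-matched and cisplatin controls. Read-out: MTT 5 mg/ml for 4 h, DMSO solubilisation, A540, in triplicate, IC50 fitted. SI = IC50 in HDF / IC50 in U87.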

Series [12] deals with Bacillus cereus (ATCC 11778). Kind of series: Micro-broth dilution assay. In kind it is cell-based. Particulars: ATCC11778, read-out: MIC BC.
Series [13] has as its system Escherichia coli (ATCC 25922). Kind of series: Micro-broth dilution assay. In kind it is cell-based. Particulars: ATCC25922, read-out: MIC EC.
In series [14] the test system is Gram-positive and Gram-negative bacterial test strains. As to the kind of experiment: Antibacterial activity, whole panel of test strains. In kind it is cell-based. Summed up: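 Disc diffusion followed CLSI (2012). Test compound at 10, 50 and 100 μg/disc was loaded on 6-mm blank filter discs laid on Mueller Hinton agar seeded at 10^6 cells/ml. Strains were S. aureus ATCC 10145, B. cereus ATCC 11778, B. subtilis ATCC 6633, P. aeruginosa ATCC 13048 and E. coli ATCC 25922. Inhibition zones were recorded.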

The subject of series [15] is cancer cell lines (U87, MCF-7 and A549) compared to normal cells (HDF). As to the kind of experiment: MTT cytotoxicity, cancer cell lines compared to normal cells. In kind it is cell-based, human. The conditions noted are these: 96 h treatment. Summed up:
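A549 and MCF7 grown in RPMI 1640, HDF and U87 in DMEM, each with 10% FCS, 2 mM L-glutamine, 1% pen-strep, 37 °C, 5% CO2. Cells at 1 × 10^4 cells/ml were adhered overnight, then exposed 96 h to test compound (final 1–600 […] in medium). Controls were blank, untreated, DMSO-matched and cisplatin (1–100 μM/mL). MTT 5 mg/ml for 4 h; DMSO-solubilised formazan read at 540 nm, triplicate. IC50 from curve fitting; selectivity index = HDF IC50 / cancer-line IC50.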

For series [16], the system named is Escherichia coli (ATCC 25922). Kind of series: Agar diffusion test, E. coli. Format: cell-based. The conditions noted are these: ATCC25922, read-out: Zone of inhibition EC.
For series [17], the system named is Pseudomonas aeruginosa (ATCC 13048). Kind of series: Agar diffusion test, P. aeruginosa. Format: cell-based. The conditions noted are these: ATCC13048, read-out: Zone of inhibition PA.

Each structure is given as a SMILES string. ≈ marks a conversion by molar mass, not a printed value. Entries after “also recorded” stand apart in the source; their conditions may differ.

In the case of `Cc1c(C)c2c(c(C)c1O)CCC(C)(C(=O)O)O2` (centres unmarked) [Trolox®, reference compound], the “IC50 ± SD, DPPH” value in series [1] was 5.2 ± 0.3 µg/mL (≈ 20.8 µM). Moreover, in series [2], the “IC50 ± SD, ABTS” value is 2.7 ± 0.2 µg/mL (≈ 10.8 µM).
Turning to `COC(=O)c1cn(C2CC2)c2cc(N3CCN(C(=O)c4c(C)nnn4-c4ccc([N+](=O)[O-])cc4)CC3)c(F)cc2c1=O` [Compound 6e, methyl 7-(4-(1-(4-nitrophenyl)-4-methyl-1H-1,2,3-triazole-5-carbonyl)piperazin-1-yl)-1-cyclopropyl-6-fluoro-4-oxo-1,4-dihydroquinoline-3-carboxylate], the minimum inhibitory concentration (MIC) in [3], in series [7], in [10], in series [12] and in series [13] was more than 500 µg/mL throughout. Also, the IC50 is 83 ± 5.8 µM in series [4], 79 ± 4.7 µM in [6], 58.6 ± 5.9 µM in series [9] and 45 ± 7.1 µM in series [11]. Moreover, the zone of inhibition at 100 µg/disc in [5] amounted to 9.6 ± 0.6 mm; in series [8] it was 10.3 ± 0.6 mm. Besides, the figures for the zone of inhibition at 300 µg/disc in [5] and in series [8] were 13.1 ± 0.3 mm and 11.3 ± 0.6 mm, respectively. Besides, the zone of inhibition at 500 µg/disc in [5] stood at 14.3 ± 0.6 mm; in [8] it was 13.3 ± 0.6 mm. The “SI A549 (selectivity index)” value in series [6] came out at 1.1. In series [1], the “IC50 ± SD, DPPH” value was 18.5 ± 1.6 µg/mL (≈ 32.1 µM). The “% inhibition ±SD, DPPH” value in series [1] (5 μg/ml) turned out to be 17.1 ± 0.6%; in series [1] (10 μg/ml), 33.8 ± 0.5%; in series [1] (25 μg/ml) it was 54.5 ± 0.4%; in series [1] (50 μg/ml), 60.7 ± 0.8%; in series [1] (100 μg/ml), 67.9 ± 0.6%. Moreover, the “SI MCF-7 (selectivity index)” value in series [9] was found to be 1.4. The “IC50 ± SD, ABTS” value in series [2] was 24.2 ± 1.0 µg/mL (≈ 42 µM). Further, the “% inhibition ±SD, ABTS” value stood at 14.9 ± 1.4% in [2] (5 μg/ml); 37.0 ± 0.2% in series [2] (10 μg/ml); 50.3 ± 0.5% in [2] (25 μg/ml); 71.2 ± 0.2% in [2] (50 μg/ml); 74.3 ± 0.4% in series [2] (100 μg/ml). The “SI U87 (selectivity index)” value in series [11] is listed as 1.8.
For `COC(=O)c1cn(C2CC2)c2cc(N3CCN(C(=O)c4c(C)nnn4-c4ccc(F)cc4)CC3)c(F)cc2c1=O` [Compound 6f, methyl 7-(4-(1-(4-fluorophenyl)-4-methyl-1H-1,2,3-triazole-5-carbonyl)piperazin-1-yl)-1-cyclopropyl-6-fluoro-4-oxo-1,4-dihydroquinoline-3-carboxylate], the MIC in [3], in [7], in series [10], in [12] and in series [13] was more than 500 µg/mL each time. Also, the IC50 amounted to 142 ± 4.1 µM in series [4], 104 ± 4.5 µM in [6], 10.6 ± 3 µM in [9] and 7.9 ± 2.3 µM in [11]. For the same compound, the “SI A549 (selectivity index)” value in [6] was found to be 1.4. Besides, the “antibacterial activity in words” value in [14] is “deprived of any antibacterial activity”. In addition, in [1], the “IC50 ± SD, DPPH” value came out at 56.2 ± 2.1 µg/mL (≈ 102 µM). Besides, the “% inhibition ±SD, DPPH” value in [1] (5 μg/ml) is on record as 10.6 ± 0.9%; in [1] (10 μg/ml), 20.7 ± 0.8%; in series [1] (25 μg/ml), 39.5 ± 0.5%; in series [1] (50 μg/ml) it was 48.9 ± 0.4%; in series [1] (100 μg/ml) it was 66.9 ± 0.3%. Moreover, the “cytotoxic / anti-proliferative activity in words” value in [15] was “significant cytotoxic activity against only U-87 and MCF-7 cancer cell lines”. Further, the “SI MCF-7 (selectivity index)” value in series [9] amounted to 13.3. In addition, the “IC50 ± SD, ABTS” value in series [2] worked out at 39.2 ± 2.1 µg/mL (≈ 71.5 µM). Also, the “% inhibition ±SD, ABTS” value in [2] (5 μg/ml) came out at 13.3 ± 0.6%; in series [2] (10 μg/ml), 29.7 ± 0.7%; in [2] (25 μg/ml), 46.1 ± 0.1%; in [2] (50 μg/ml), 54.1 ± 0.7%; in series [2] (100 μg/ml) it was 64.2 ± 0.4%. Also, the “SI U87 (selectivity index)” value in [11] is 18.
In the case of `COC(=O)c1cn(C2CC2)c2cc(N3CCN(C(=O)c4c(C)nnn4Cc4cccc(F)c4)CC3)c(F)cc2c1=O` [Compound 6b, methyl 7-(4-(1-(3-fluorobenzyl)-4-methyl-1H-1,2,3-triazole-5-carbonyl)piperazin-1-yl)-1-cyclopropyl-6-fluoro-4-oxo-1,4-dihydroquinoline-3-carboxylate], the MIC was more than 500 µg/mL in [3]; more than 500 µg/mL in series [7]; 500 µg/mL (≈ 889 µM) in series [10]; more than 500 µg/mL in series [12]; 500 µg/mL (≈ 889 µM) in series [13]. In addition, the zone of inhibition at 100 µg/disc in [16] amounted to 10.6 ± 1.2 mm; in [17] it was 12.3 ± 0.7 mm. Besides, the results for the zone of inhibition at 300 µg/disc in series [16] and in [17] were 13.3 ± 1.5 mm and 13.6 ± 0.6 mm, respectively. The results for the zone of inhibition at 500 µg/disc in series [16] and in series [17] were 14.7 ± 0.6 mm and 15.3 ± 0.3 mm, respectively. Further, the concentration for half-maximal inhibition (IC50) in series [4] was found to be 171 ± 8.1 µM; in series [6] it was 29.4 ± 6.2 µM; in series [9], 10.6 ± 2.3 µM; in [11] it was 1.2 ± 0.8 µM. For the same compound, the “SI A549 (selectivity index)” value in series [6] was 5.8. The “antibacterial activity in words” value in series [14] is “activity against Gram-negative ones without inhibiting the Gram-positive test strains”. In addition, in series [1], the “IC50 ± SD, DPPH” value was 32.4 ± 1.1 µg/mL (≈ 57.6 µM). Further, the “% inhibition ±SD, DPPH” value in [1] (10 μg/ml) is given as 18.9 ± 0.3%; in [1] (25 μg/ml), 40.6 ± 0.9%; in series [1] (50 μg/ml) it was 58.5 ± 0.6%; in series [1] (100 μg/ml), 84.1 ± 0.2%. In addition, in series [15], the “cytotoxic / anti-proliferative activity in words” value is recorded as “remarkable anti-proliferative activity against all three cell-lines; also recorded: significant cytotoxic activity against all cancer cell lines”. Further, in series [9], the “SI MCF-7 (selectivity index)” value is listed as 16.1. In addition, in series [2], the “IC50 ± SD, ABTS” value was 35.3 ± 1.6 µg/mL (≈ 62.7 µM). The “% inhibition ±SD, ABTS” value in [2] (5 μg/ml) is recorded as 11.8 ± 0.5%; in series [2] (10 μg/ml) it was 28.3 ± 0.4%; in [2] (25 μg/ml), 43.4 ± 0.3%; in series [2] (50 μg/ml), 53.9 ± 0.8%; in [2] (100 μg/ml), 72.9 ± 0.5%. The “SI U87 (selectivity index)” value in [11] is on record as 142.3.

The term MIC denotes the lowest concentration that inhibits growth of the organism. A word on the IC50: it is the midpoint of a concentration-inhibition curve. What is called zone of inhibition is the size of the clear area around the sample on an inoculated plate.
